From PubChem BioAssay AID720717 (ICCB-Longwood Screening Facility, Harvard Medical School, 2013)
The whole screen tested about 51,000 compounds, of which about 150 (0.29%) were called active. The full list was thinned out, with actives kept by preference. Values without a mark were called inactive.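 How the source made its calls: active means both repeat wells score below -2 in polarization z-score versus plate sample wells, excluding overly bright wells; inactive means the rest.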

Tested on: LANA (ORF73) N-terminal peptide binding to nucleosomes, Human herpesvirus 8
Experiment: inhibitors of KSHV LANA-nucleosome binding, primary screen, biochemical, fluorescence polarization, FITC-LANA1-23, chicken nucleosomes (AID 720717)
Settings: FITC-LANA1-23 / chicken nucleosome fluorescence polarization; stronger effect = lower value
Summary of the method: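 Material: Purified chicken nucleosomes with FITC-labelled LANA N-terminal peptide (1-23) | Reagent: 50 nM FITC-LANA1-23 probe | Medium: TEN-BT buffer, pH 7.5 | Times: 10–45 min incubation at room temperature | Detection: Fluorescence polarization | Replication: Duplicates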

SMILES | z-score
COc1ccc(C(=O)Nc2ccccc2C(=O)NCc2ccco2)cc1 | 0.333
Cc1ccc(NC(=O)CSC2=NC(=O)CC(=O)N2)cc1 | -0.876
C=CCOC(=O)c1cc(-c2ccc(/C=C3/NC(=S)NC3=O)o2)ccc1Cl | 0.594
CCCCc1ccc(NC(=O)CC)c(C)c1 | 1.52
CCN(Cc1ccccc1)C(=O)C1CCN(Cc2cc(Br)c(O)c(OC)c2)CC1 | -0.834
OCc1cccnc1Sc1ccccc1 | 0.147
O=C1Nc2ccccc2N(c2ccccc2)N1 | -3.48 (active)
O=C1c2ccccc2OCC12COC(c1ccccc1)OC2 (stereo unspecified) | -1.2
CN(C)C(=O)CN1CCC(N2CCCCC2)CC1 | -0.624
O=C(Nc1ccc2nc(CN3CCCCC3)[nH]c2c1)c1cccs1 | -0.0365
Cc1cc(C)c2nc(C(F)(F)F)nc(NCc3ccc4c(c3)OCO4)c2c1 | 2.86
O=C1CC(NC2CCN(S(=O)(=O)c3ccc(Cl)cc3)CC2)C(=O)N1 (stereo unspecified) | 2.47
CCOC(=O)C1=NNC2C(=O)N(c3cc(Cl)ccc3OC)C(=O)C12 (stereo unspecified) | -0.513
CN(C)c1ccc(C(=S)N2CCN(c3cccc(Cl)c3)CC2)cc1 | 0.446
CCOc1ccc(/C=N/NC(=O)Cc2cc(=O)[nH][nH]2)cc1 | -1.01
CN(C)c1ccc(-c2nnc(-c3cccnc3)o2)cc1 | -0.139
Cc1ccc2c(c1)cc(CN(Cc1ccco1)C(=O)c1ccccc1)c1nnnn12 | 0.235
Cc1ccc(C(=O)Nc2nc3ccc(S(N)(=O)=O)cc3s2)cc1C | -0.589
COc1cccc(NS(=O)(=O)c2ccc3[nH]cc(C(=O)N4CCCCC4C)c(=O)c3c2)c1 (stereo unspecified) | 0.613
CC(CC(=O)NN)C1(O)CCCCC1 (stereo unspecified) | 0.05
CCN1C(=Nc2ccc(O)cc2)SC/C1=C\C(=O)OC | 2.25
CCc1ccc(C(c2c(C)[nH][nH]c2=O)C(C#N)C#N)cc1 (stereo unspecified) | 0.261
Cc1occc1-c1nnc2n1N=C(c1ccc(-c3cc(Cl)ccc3Cl)o1)CS2 | -0.0445
CCCc1cc(=O)[nH]c2c1c(C)nn2-c1cccc(F)c1 | 1.12
O=C1CCCC2=C1C(c1ccccn1)Nc1ccc3ncccc3c12 (stereo unspecified) | -0.381
CN1C(=O)/C(=C/C=C2\SCCN2C)OC1=S | -2.92 (active)

SMILES | z-score
Cc1ccc(S(=O)(=O)Nc2cccc(C(=O)N3CCCCC3)c2)cc1 | 1.2
Cc1[nH]n(-c2ccccc2)c(=O)c1C(=O)C(F)(F)F | -0.607
Nc1no[n+]([O-])c1C(=O)NCCO | 0.91
O=C(CC1Nc2ccccc2NC1=O)Nc1ccccc1NC(=O)CC1Nc2ccccc2NC1=O (stereo unspecified) | -0.867
CCN(CC)S(=O)(=O)c1c(C)nn(S(=O)(=O)c2ccccc2)c1C | 1.21
CCOC(=O)c1ccc2c(c1)sc1nc(-c3cccc(OC)c3)cn12 | -1.21
O=C(CNc1ccc(C(=O)O)cc1)NCc1ccc2c(c1)OCO2 | 0.298
COc1cccc(/C=C2/Sc3ccc(C(=O)NCc4ccco4)cc3NC2=O)c1 | -0.179
O=C(CC1OCCN(Cc2ccccc2)C1=O)Nc1ccc(F)cc1 (stereo unspecified) | 0.194
COc1ccc(C(=O)N(C)C2CCCCC2)cc1 | -0.539
N#CCn1cc(C(=O)C(F)(F)F)c2ccccc21 | 0.359
NNC(=O)Cc1csc(CC(N)=O)n1 | -1.71
O=C(O)/C=C\C(=O)NCc1ccc2c(c1)OCO2 | 0.273
CS(=O)(=O)C1=NSC2=NC(=O)/C(=C\c3ccco3)C(=N)N21 | -0.748
O=S1(=O)CCC(S(=O)(=O)N2CCCC2)C1 (stereo unspecified) | -0.472
CC(=O)Nc1ccc(NCC(O)Cn2ccc3ccccc32)cc1 (stereo unspecified) | 1.77
O=C1NN=C(Cc2ccccc2)C1CCO (stereo unspecified) | -1.42
Cc1ccc(C(C(=O)NCc2ccccc2)N(C(=O)C2COc3ccccc3O2)c2cccc(O)c2)o1 (stereo unspecified) | -0.115
CCCNC(=O)c1cc2c(Cl)ccc3c2n1CCO3 | -0.473
O=C(CSc1nnc(Cc2cc(=O)[nH]c(=O)[nH]2)n1-c1ccccc1)NCc1ccco1 | 0.726
O=C(CSc1ncccn1)N1CCCC1 | -0.327
CC1=CC(C)C2(COC(CN3CCCCC3)OC2)C(C)C1 (stereo unspecified) | -0.0595
N#CC1=C(SCC(N)=O)NC2=C(C(=O)CCC2)C1c1ccco1 (stereo unspecified) | 0.283
CN(C(=O)CSc1nc(N)cc(=O)[nH]1)c1ccccc1 | -0.19
COc1ccc(C2=NS(=O)(=O)N(C)C(C(=O)NCC(C)C)=C2)cc1OC | -0.724
